Laboratory results as given in ChEMBL document CHEMBL3286381 (J Med Chem, 2014).
Calls of active or inactive are those of the source. The rule behind the calls is not given here.

Assays:
[1] = target: T1, Ectonucleotide pyrophosphatase/phosphodiesterase family member 1 (Homo sapiens, UniProt P22413); experiment: Mixed type inhibition of human NPP1 using pNP-TMP as substrate assessed as dissociation constant for enzyme-inhibitor-substrate complex after 20 mins by Dixon and Cornish-Bowden method
T1 sequence (P22413 whole entry): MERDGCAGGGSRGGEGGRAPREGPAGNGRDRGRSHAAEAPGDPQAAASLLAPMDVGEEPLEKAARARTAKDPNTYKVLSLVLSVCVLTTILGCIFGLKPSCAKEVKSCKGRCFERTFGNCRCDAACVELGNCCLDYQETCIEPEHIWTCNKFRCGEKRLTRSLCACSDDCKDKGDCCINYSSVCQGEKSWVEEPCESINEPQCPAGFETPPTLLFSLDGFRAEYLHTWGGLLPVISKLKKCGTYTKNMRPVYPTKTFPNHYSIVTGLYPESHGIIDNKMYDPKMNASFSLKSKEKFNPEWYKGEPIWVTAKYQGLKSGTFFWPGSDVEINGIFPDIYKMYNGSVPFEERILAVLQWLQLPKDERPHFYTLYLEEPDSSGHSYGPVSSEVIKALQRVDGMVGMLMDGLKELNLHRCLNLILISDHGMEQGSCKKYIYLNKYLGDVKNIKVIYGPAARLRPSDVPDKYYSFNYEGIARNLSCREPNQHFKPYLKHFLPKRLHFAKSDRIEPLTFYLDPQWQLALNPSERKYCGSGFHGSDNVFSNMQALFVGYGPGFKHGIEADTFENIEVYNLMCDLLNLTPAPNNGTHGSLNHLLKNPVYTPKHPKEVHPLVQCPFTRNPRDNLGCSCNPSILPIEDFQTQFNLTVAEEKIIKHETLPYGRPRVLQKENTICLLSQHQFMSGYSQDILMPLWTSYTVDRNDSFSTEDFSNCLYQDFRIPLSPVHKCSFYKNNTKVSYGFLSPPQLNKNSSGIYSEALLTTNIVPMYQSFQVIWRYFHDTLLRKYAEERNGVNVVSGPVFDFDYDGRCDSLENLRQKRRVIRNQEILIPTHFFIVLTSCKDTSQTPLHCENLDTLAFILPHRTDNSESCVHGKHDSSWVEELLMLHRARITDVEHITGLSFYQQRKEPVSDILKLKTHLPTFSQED
Method in brief: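 Human NPP1 (COS-7 lysate) is tested with pNP-TMP hydrolysis at 37 °C in pH 8.5 Tris buffer, reading p-nitrophenol at […]. Substrate is 25, 50 and 100 μM, and inhibitor is 0, 25, 50 and 100 μM. Inhibition type, Ki and Ki′ (EIS complex dissociation constant) come from Dixon and Cornish–Bowden plots of three independent experiments.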

[2] = target: T2, Ectonucleoside triphosphate diphosphohydrolase 3 (Homo sapiens) (UniProt O75355); experiment: Inhibition of human NTPDase-3 using ATP as substrate assessed as inorganic phosphate release at 100 uM after 15 mins relative to control
T2 sequence (whole entry): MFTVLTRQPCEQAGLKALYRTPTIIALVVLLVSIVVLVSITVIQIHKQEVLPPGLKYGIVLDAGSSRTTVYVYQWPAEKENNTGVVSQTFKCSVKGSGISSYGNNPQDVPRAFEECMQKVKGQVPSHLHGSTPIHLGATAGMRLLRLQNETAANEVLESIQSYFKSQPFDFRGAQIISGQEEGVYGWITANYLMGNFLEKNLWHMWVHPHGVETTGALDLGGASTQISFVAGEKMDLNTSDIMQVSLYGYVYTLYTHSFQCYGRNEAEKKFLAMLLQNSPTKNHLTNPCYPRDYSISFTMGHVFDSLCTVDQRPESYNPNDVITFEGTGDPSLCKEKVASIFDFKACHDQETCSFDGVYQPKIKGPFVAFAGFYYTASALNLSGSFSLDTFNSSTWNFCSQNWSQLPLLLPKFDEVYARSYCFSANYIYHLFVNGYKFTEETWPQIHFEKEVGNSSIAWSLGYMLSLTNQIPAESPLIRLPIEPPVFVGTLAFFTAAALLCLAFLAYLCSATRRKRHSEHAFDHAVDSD
Method in brief: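 Protein extracts are from COS-7 cells transiently transfected with human NTPDase1, 2, 3 or 8. Extract is preincubated for 3 min at 37 °C in Tris–Ringer buffer (pH 7.3). […] Three experiments in triplicate.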

[3] = target: T3, P2Y purinoceptor 11 (Homo sapiens) (UniProt Q96G91); experiment: Agonist activity at human P2Y11 receptor expressed in human 1321N1 cells assessed as increase of intracellular calcium level up to 10 uM after 30 mins using fura-2 AM by fluorescence assay; assay type: functional, cell-based
T3 sequence (whole entry): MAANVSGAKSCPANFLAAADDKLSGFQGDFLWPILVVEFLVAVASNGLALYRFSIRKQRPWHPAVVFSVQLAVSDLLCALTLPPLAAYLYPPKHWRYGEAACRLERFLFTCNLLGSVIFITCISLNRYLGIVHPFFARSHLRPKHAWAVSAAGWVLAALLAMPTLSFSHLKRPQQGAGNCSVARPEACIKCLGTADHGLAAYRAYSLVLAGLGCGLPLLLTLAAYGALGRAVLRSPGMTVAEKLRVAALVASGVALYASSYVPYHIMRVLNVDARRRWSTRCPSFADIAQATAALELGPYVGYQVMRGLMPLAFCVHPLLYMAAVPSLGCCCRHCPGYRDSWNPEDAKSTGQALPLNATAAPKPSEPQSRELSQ

[4] = target: P2Y purinoceptor 2 (Homo sapiens) (UniProt P41231); experiment: Antagonist activity at human P2Y2 receptor expressed in human 1321N1 cells assessed as effect on UTP-induced effect; assay type: cell-based
P2Y purinoceptor 2 (Homo sapiens), sequence (P41231 whole entry): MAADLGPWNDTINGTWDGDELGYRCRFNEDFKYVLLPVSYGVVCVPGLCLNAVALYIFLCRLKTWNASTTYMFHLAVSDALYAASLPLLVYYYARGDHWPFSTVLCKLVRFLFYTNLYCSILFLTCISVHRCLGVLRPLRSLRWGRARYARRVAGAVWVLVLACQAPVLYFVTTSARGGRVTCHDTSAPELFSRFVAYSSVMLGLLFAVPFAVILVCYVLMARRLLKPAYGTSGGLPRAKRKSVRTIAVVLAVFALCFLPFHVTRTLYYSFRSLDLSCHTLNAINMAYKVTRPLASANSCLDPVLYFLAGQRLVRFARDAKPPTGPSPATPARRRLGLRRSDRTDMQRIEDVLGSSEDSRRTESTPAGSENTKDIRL

[5] = target: P2Y purinoceptor 2 (Homo sapiens) (UniProt P41231); experiment: Agonist activity at human P2Y2 receptor expressed in human 1321N1 cells assessed as increase of intracellular calcium level at 100 uM after 30 mins using fura-2 AM by fluorescence assay; assay type: functional, cell-based
[6] = target: T4, Alkaline phosphatase, tissue-nonspecific isozyme (Homo sapiens) (UniProt P05186); experiment: Inhibition of TNAP (unknown origin) using ATP as substrate assessed as inorganic phosphate release at 100 uM after 15 mins relative to control
T4 sequence (whole entry): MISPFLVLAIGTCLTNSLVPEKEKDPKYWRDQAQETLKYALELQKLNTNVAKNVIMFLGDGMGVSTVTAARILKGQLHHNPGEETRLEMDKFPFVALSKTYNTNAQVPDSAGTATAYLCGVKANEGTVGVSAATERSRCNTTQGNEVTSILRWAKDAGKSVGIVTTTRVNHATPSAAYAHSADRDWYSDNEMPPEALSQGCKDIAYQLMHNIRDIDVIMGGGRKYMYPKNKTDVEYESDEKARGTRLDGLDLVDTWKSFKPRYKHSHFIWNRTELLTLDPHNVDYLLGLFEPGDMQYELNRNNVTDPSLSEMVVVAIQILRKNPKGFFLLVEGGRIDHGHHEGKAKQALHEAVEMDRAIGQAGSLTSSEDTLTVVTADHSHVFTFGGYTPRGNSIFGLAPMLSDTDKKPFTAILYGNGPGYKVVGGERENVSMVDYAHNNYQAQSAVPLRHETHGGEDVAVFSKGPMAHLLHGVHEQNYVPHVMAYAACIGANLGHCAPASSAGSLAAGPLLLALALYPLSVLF

Question: How did the Ki [1] turn out when Nc1ncnc2c1ncn2[C@@H]1O[C@H](CO[P@](O)(=S)OP(=O)(O)CP(=O)(O)O)[C@@H](O)[C@H]1O was run?
Answer: 4.5 µM

Question: What about the inhibition [2] of the same compound?
Answer: 26.8%

Question: And the Activity [3]?
Answer: inactive

Question: How did the inhibition [4] turn out when Nc1ncnc2c1ncn2[C@@H]1O[C@H](COP(=O)(O)CP(=O)(O)OP(O)(O)=S)[C@@H](O)[C@H]1O was run?
Answer: inactive

Question: And the Activity [5]?
Answer: inactive

Question: What about the inhibition [6] of the same compound?
Answer: 8%

Question: And the inhibition [2]?
Answer: 40.2%

Question: With Nc1ncnc2c1ncn2[C@@H]1O[C@H](CO[P@](O)(=S)OP(=O)(O)C(Cl)(Cl)P(=O)(O)O)[C@@H](O)[C@H]1O as the compound, how does the inhibition [4] read?
Answer: inactive

Question: What about the Activity [5] of the same compound?
Answer: inactive

Question: What about the inhibition [6] of the same compound?
Answer: 17%

Question: What about the inhibition [2] of the same compound?
Answer: 21.8%

Question: How did the inhibition [2] turn out when Nc1ncnc2c1ncn2[C@@H]1O[C@H](CO[P@@](O)(=S)OP(=O)(O)C(Cl)(Cl)P(=O)(O)O)[C@@H](O)[C@H]1O was run?
Answer: 18.7%

Question: For Nc1ncnc2c1ncn2[C@@H]1O[C@H](CO[P@@](O)(=S)OP(=O)(O)CP(=O)(O)O)[C@@H](O)[C@H]1O, which inhibition [2] is on record?
Answer: 24%
